Measurements published in the RNAGym collection of RNA variant scans (doi:10.1002/anie.201605470).

B1: Osa-1-4 twister ribozyme (parent)
chain: CCGCCUAACACUGCCAAUGCCGGUCCCAAGCCCGGAUAAAAGUGGAGGGGGCGG

Variants of: B1
Test: self-cleavage, relative activity (ratio to wild type); higher = more cleavage; co-transcriptional
Procedure, shortened: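 A DNA template encoding a 54-nucleotide twister ribozyme from Oryza sativa was made so that each of the 48 positions downstream of the cleavage site carried 97 % wild-type base and 1 % of each other base. Transcription in vitro ran for 2 h at 37 °C, during which the ribozyme could cleave itself. Reverse transcription used a template-switching oligonucleotide, and the products were PCR-amplified and deep-sequenced. Each read was scored as cleaved or uncleaved by whether upstream sequence was present, and relative activity is the fraction cleaved normalised to wild type.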

Variant | self-cleavage
C11U G54C | 0.8
C11U G54U | 0.79
C11U G54A | 0.78
G13A G30A | 0.03
G13A G30C | 0.02
G13A G30U | 0.02
C11U G35C | 0.18
C11U G35U | 0.69
C11U G35A | 0.65
G13A G45C | 0.02
G13A G45A | 0.03
G13A G45U | 0.02
C11U G42C | 0.85
C11U G42A | 0.93
C11U G42U | 0.47
G13C G30U | 0.01
G13C G30A | 0.01
G13C G30C | 0.02
G13C G19C | 0.03
G13C G19U | 0.02
G13C G19A | 0.03
G13C G23C | 0.01
G13C G23U | 0.02
G13C G23A | 0.02

Variant | self-cleavage
G13A G35U | 0.08
G13A G35A | 0.12
G13A G35C | 0.05
C11U C52A | 0.83
C11U C52G | 0.81
C11U C52U | 0.98
C11U U24A | 0.06
C11U U24C | 0.1
C11U U24G | 0.06
C11G G34C | 0.05
C11G G34U | 0.04
C11G G34A | 0.07
U12A U43A | 0.13
U12A U43G | 0.09
U12A U43C | 0.11
U12A U37G | 1
U12A U37A | 0.71
U12A U37C | 1
G13A G23C | 0.02
G13A G23U | 0.02
G13A G23A | 0.04
C11G C52U | 0.73
C11G C52A | 0.24
C11G C52G | 0.22

Variant | self-cleavage
C11G C31A | 0.03
C11G C31U | 0.08
C11G C31G | 0.04
U12G U24C | 0.04
U12G U24A | 0.05
U12G U24G | 0.04
G13A G47C | 0.03
G13A G47U | 0.03
G13A G47A | 0.04
G13A G42A | 0.05
G13A G42U | 0.02
G13A G42C | 0.04
C11U C14G | 0.09
C11U C14U | 0.17
C11U C14A | 0.07
G13A G49U | 0.02
G13A G49C | 0.02
G13A G49A | 0.03
C11G G22A | 0.07
C11G G22U | 0.03
C11G G22C | 0.04
U12C U24G | 0.03
U12C U24A | 0.05
U12C U24C | 0.06

Variant | self-cleavage
C11G C15U | 0.08
C11G C15A | 0.09
C11G C15G | 0.1
C11U C21U | 0.91
C11U C21G | 0.11
C11U C21A | 0.29
C11U C33A | 0.07
C11U C33G | 0.06
C11U C33U | 0.51
C11U C31A | 0.03
C11U C31U | 0.37
C11U C31G | 0.06
U12G U37G | 0.52
U12G U37C | 0.55
U12G U37A | 0.6
C11U | 0.94
C11G | 0.7
U12C U18G | 0.61
U12C U18C | 0.38
U12C U18A | 0.46
C11G G50A | 0.11
C11G G50C | 0.15
C11G G50U | 0.42
G13A G54U | 0.2

Variant | self-cleavage
G13A G54A | 0.07
G13A G54C | 0.06
C11U U12A | 0.6
C11U U12G | 0.37
C11U U12C | 0.47
G13A G44C | 0.08
G13A G44A | 0.05
G13A G44U | 0.07
C11U G44U | 0.67
C11U G44A | 0.8
C11U G44C | 0.84
C11U C32U | 0.07
C11U C32G | 0.08
C11U C32A | 0.06
C11G G19C | 0.03
C11G G19U | 0.05
C11G G19A | 0.08
C11U U18C | 0.71
C11U U18A | 0.85
C11U U18G | 0.7
U12A U24A | 0.07
U12A U24C | 0.08
U12A U24G | 0.03
C11G G49A | 0.05

Variant | self-cleavage
C11G G49C | 0.03
C11G G49U | 0.05
C11G U43G | 0.05
C11G U43C | 0.08
C11G U43A | 0.15
C11G G30A | 0.03
C11G G30C | 0.04
C11G G30U | 0.02
C11G G44U | 0.09
C11G G44C | 0.11
C11G G44A | 0.17
C11U G48U | 0.05
C11U G48C | 0.06
C11U G48A | 0.07
C11U G51A | 0.34
C11U G51C | 0.05
C11U G51U | 0.12
U12C U37G | 0.66
U12C U37A | 0.51
U12C U37C | 0.44
G13A U18C | 0.1
G13A U18G | 0.24
G13A U18A | 0.09
C11U C20U | 0.78

Variant | self-cleavage
C11U C20A | 0.71
C11U C20G | 0.09
U12G | 0.55
U12C | 0.66
U12A | 0.99
C11G U24G | 0.04
C11G U24C | 0.04
C11G U24A | 0.04
C11U U43C | 0.26
C11U U43A | 0.62
C11U U43G | 0.2
G13C | 0.03
G13A | 0.17
U12G U43A | 0.08
U12G U43C | 0.08
U12G U43G | 0.1
C11G U18C | 0.24
C11G U18A | 0.52
C11G U18G | 0.54
C11U G30U | 0.03
C11U G30A | 0.04
C11U G30C | 0.05
C11G C9G | 0.19
